Our source for the IC50 and Activity values is ChEMBL document CHEMBL1909534, “Solvent-free, microwave assisted Knoevenagel condensation of novel 2,5-disubstituted indole analogues and their biological evaluation” (Eur J Med Chem, 2011).

Activity calls are given as the source filed them. The rule behind the calls is not given here. Bounds are passed on as bounds.

For one test, the system named is HeLa. The test can be described thus: Cytotoxicity against human HeLa cells by MTT assay. It counts as functional, cell-based. An outline of the steps: (§1)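 Cells grown in RPMI 1640 with 10% FCS, penicillin 100 U/mL and streptomycin 100 μg/mL at 37 °C, 5% CO₂. Seeded at 1 × 10⁵ cells/well. Compounds diluted in DMSO, tested at 0–100 µg/mL. Viability read by MTT kit, with medium-only wells as control. IC50 derived by non-linear regression from three independent experiments.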
A general note: Formazan colour is commonly taken as a measure of viable cells.
The term IC50 denotes the point on the concentration scale where inhibition reaches its midpoint. In the case of `Cc1ccc2[nH]c(-c3ccccc3)c(C=C3C(=O)NC(=O)NC3=O)c2c1`, the IC50 is above 100 µM.
Still for that read-out and setting: as for `O=C1NC(=S)NC(=O)C1=Cc1c(-c2ccccc2)[nH]c2ccc(Cl)cc12`, the figure is 23.5 µM.
Compound `COc1cccc2c1C(=O)c1c(O)c3c(c(O)c1C2=O)C[C@@](O)(C(=O)CO)C[C@@H]3O[C@H]1C[C@H](N)[C@H](O)[C@H](C)O1` [DOXORUBICIN] returned an IC50 of 0.71 µM.
Turning to `O=C1NC(=O)/C(=C/c2c[nH]c3ccccc23)S1`, the IC50 worked out at 60.7 µM.
For `O=C1NC(=O)/C(=C/c2c(-c3ccccc3)[nH]c3ccc(Cl)cc23)S1`, the IC50 came out at 7 µM.
For `CC1=NNC(=O)/C1=C/c1c(-c2ccccc2)[nH]c2ccc(Cl)cc12`, the midpoint of inhibition, the IC50, lay at 2.1 µM.
For the compound `CC1=NNC(=O)/C1=C/c1c[nH]c2ccccc12`, the IC50 is 33.1 µM. Against the preceding compound, the IC50 is about 16-fold higher.
`O=C1NC(=S)NC(=O)C1=Cc1c[nH]c2ccccc12`: the IC50 worked out at 63 µM.
On the same count and under the same terms, as for `O=C1NC(=O)C(=Cc2c[nH]c3ccccc23)C(=O)N1`, the figure is 74 µM.
Compound `Cc1ccc2[nH]c(-c3ccccc3)c(/C=C3\SC(=O)NC3=O)c2c1` returned an IC50 above 100 µM.
In the case of `Cc1ccc2[nH]c(-c3ccccc3)c(C=C3C(=O)NC(=S)NC3=O)c2c1`, the IC50 is above 100 µM.
Still for that read-out and setting: the figure for `O=C1NC(=O)C(=Cc2c(-c3ccccc3)[nH]c3ccc(Cl)cc23)C(=O)N1` is 30 µM.
In turn, `CC1=NNC(=O)/C1=C/c1c(-c2ccccc2)[nH]c2ccc(C)cc12` returned a half-maximal inhibitory concentration (IC50) above 100 µM.

Another test has as its system Radical scavenging activity. The test is described as follows: Antioxidant activity assessed as DPPH free radical scavenging activity after 20 mins. In kind it is functional. An outline of the steps: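 DPPH method: samples at 10, 50 and 100 μg/100 μl made up to 100 μl with MeOH, mixed with 5 mL 0.1 mM methanolic DPPH, shaken, left 20 min at 27 °C; A517 read against control without sample. % scavenging = (control OD − sample OD)/control OD × 100. BHA as standard.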
A general note: The DPPH test is a chemical assay of radical scavenging.
As for `Cc1ccc2[nH]c(-c3ccccc3)c(C=C3C(=O)NC(=O)NC3=O)c2c1`, the result was inactive.
As for `O=C1NC(=S)NC(=O)C1=Cc1c(-c2ccccc2)[nH]c2ccc(Cl)cc12`, the Activity entry was “Dose-dependent effect”.
Consider `O=C1NC(=O)/C(=C/c2c[nH]c3ccccc23)S1`, for which the Activity entry was “Dose-dependent effect”.
Turning to `O=C1NC(=O)/C(=C/c2c(-c3ccccc3)[nH]c3ccc(Cl)cc23)S1`, the Activity entry was “Dose-dependent effect”.
As to `CC1=NNC(=O)/C1=C/c1c(-c2ccccc2)[nH]c2ccc(Cl)cc12`, the Activity result was “Dose-dependent effect”.
As to `CC1=NNC(=O)/C1=C/c1c[nH]c2ccccc12`, the Activity result was “Dose-dependent effect”.
Take `O=C1NC(=S)NC(=O)C1=Cc1c[nH]c2ccccc12`: the Activity result is “Dose-dependent effect”.
Still for that read-out and setting: the entry for `O=C1NC(=O)C(=Cc2c[nH]c3ccccc23)C(=O)N1` is “Dose-dependent effect”; for `Cc1ccc2[nH]c(-c3ccccc3)c(/C=C3\SC(=O)NC3=O)c2c1` it is “inactive”; for `Cc1ccc2[nH]c(-c3ccccc3)c(C=C3C(=O)NC(=S)NC3=O)c2c1` it is “inactive”.
The same measure, in the same setting: as for `O=C1NC(=O)C(=Cc2c(-c3ccccc3)[nH]c3ccc(Cl)cc23)C(=O)N1`, the entry is “Dose-dependent effect”; as for `CC1=NNC(=O)/C1=C/c1c(-c2ccccc2)[nH]c2ccc(C)cc12`, “inactive”.

A further test deals with HEp-2. The test is described as follows: Cytotoxicity against human Hep2 cells by MTT assay. It counts as functional, cell-based. Summed up:
as §1
For `Cc1ccc2[nH]c(-c3ccccc3)c(C=C3C(=O)NC(=O)NC3=O)c2c1`, the IC50 was above 100 µM.
The same measure, in the same setting: as for `O=C1NC(=S)NC(=O)C1=Cc1c(-c2ccccc2)[nH]c2ccc(Cl)cc12`, the figure is 45.7 µM; as for `COc1cccc2c1C(=O)c1c(O)c3c(c(O)c1C2=O)C[C@@](O)(C(=O)CO)C[C@@H]3O[C@H]1C[C@H](N)[C@H](O)[C@H](C)O1` [DOXORUBICIN], 8.7 µM.
As for `O=C1NC(=O)/C(=C/c2c[nH]c3ccccc23)S1`, the IC50 is above 100 µM.
Same read-out and setting: the figure for `O=C1NC(=O)/C(=C/c2c(-c3ccccc3)[nH]c3ccc(Cl)cc23)S1` is 12.1 µM; for `CC1=NNC(=O)/C1=C/c1c(-c2ccccc2)[nH]c2ccc(Cl)cc12` it is 7.9 µM.
`CC1=NNC(=O)/C1=C/c1c[nH]c2ccccc12` came in with an IC50 of 1.2 µM. This IC50 is about 6.6-fold lower than that of the compound before.
In turn, `O=C1NC(=S)NC(=O)C1=Cc1c[nH]c2ccccc12` displayed an IC50 above 100 µM.
For the compound `O=C1NC(=O)C(=Cc2c[nH]c3ccccc23)C(=O)N1`, the IC50 was above 100 µM.
Compound `Cc1ccc2[nH]c(-c3ccccc3)c(/C=C3\SC(=O)NC3=O)c2c1` returned an IC50 above 100 µM.
Compound `Cc1ccc2[nH]c(-c3ccccc3)c(C=C3C(=O)NC(=S)NC3=O)c2c1` registered an IC50 above 100 µM.
Compound `O=C1NC(=O)C(=Cc2c(-c3ccccc3)[nH]c3ccc(Cl)cc23)C(=O)N1` gave an IC50 above 100 µM.
On to `CC1=NNC(=O)/C1=C/c1c(-c2ccccc2)[nH]c2ccc(C)cc12`, for which half-maximal inhibition (IC50) required 26.3 µM.

Test system in the next test: not listed separately
The test is described as follows: Antioxidant activity assessed as ferric ion reducing ability at after 20 mins by spectrophotometric analysis. In kind it is functional. An outline of the steps:
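10, 50 and 500 μg samples in 2.5 mL 200 mmol/L sodium phosphate pH 6.6 plus 2.5 mL 1% potassium ferricyanide, 20 min at 50 °C. Then 2.5 mL 10% TCA added; 5 mL of this mixed with 5 mL water and 1 mL 0.1% FeCl3, and A700 read. BHA as standard.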
On to `Cc1ccc2[nH]c(-c3ccccc3)c(C=C3C(=O)NC(=O)NC3=O)c2c1`, for which the Activity result is “Dose-dependent effect”.
Regarding `O=C1NC(=S)NC(=O)C1=Cc1c(-c2ccccc2)[nH]c2ccc(Cl)cc12`, the Activity result was “Dose-dependent effect”.
On the same count and under the same terms, as for `O=C1NC(=O)/C(=C/c2c[nH]c3ccccc23)S1`, the entry is “Dose-dependent effect”; as for `O=C1NC(=O)/C(=C/c2c(-c3ccccc3)[nH]c3ccc(Cl)cc23)S1`, “Dose-dependent effect”.
The same measure, in the same setting: the entry for `CC1=NNC(=O)/C1=C/c1c(-c2ccccc2)[nH]c2ccc(Cl)cc12` is “Dose-dependent effect”.
On to `CC1=NNC(=O)/C1=C/c1c[nH]c2ccccc12`, for which the Activity result was “Dose-dependent effect”.
In the case of `O=C1NC(=S)NC(=O)C1=Cc1c[nH]c2ccccc12`, the Activity entry is “Dose-dependent effect”.
As to `O=C1NC(=O)C(=Cc2c[nH]c3ccccc23)C(=O)N1`, the Activity entry is “Dose-dependent effect”.
As to `Cc1ccc2[nH]c(-c3ccccc3)c(/C=C3\SC(=O)NC3=O)c2c1`, the Activity result is “Dose-dependent effect”.
On the same count and under the same terms, the entry for `Cc1ccc2[nH]c(-c3ccccc3)c(C=C3C(=O)NC(=S)NC3=O)c2c1` is “Dose-dependent effect”.
As to `O=C1NC(=O)C(=Cc2c(-c3ccccc3)[nH]c3ccc(Cl)cc23)C(=O)N1`, the Activity entry is “Dose-dependent effect”.
`CC1=NNC(=O)/C1=C/c1c(-c2ccccc2)[nH]c2ccc(C)cc12`: the Activity entry was “Dose-dependent effect”.

The test system of the next test is A549. The test is described as follows: Cytotoxicity against human A549 cells by MTT assay. It counts as functional, cell-based. An outline of the steps:
as §1
On to `Cc1ccc2[nH]c(-c3ccccc3)c(C=C3C(=O)NC(=O)NC3=O)c2c1`, for which the half-inhibitory concentration (IC50) was above 100 µM.
Compound `O=C1NC(=S)NC(=O)C1=Cc1c(-c2ccccc2)[nH]c2ccc(Cl)cc12` came in with an IC50 of 27.5 µM.
`COc1cccc2c1C(=O)c1c(O)c3c(c(O)c1C2=O)C[C@@](O)(C(=O)CO)C[C@@H]3O[C@H]1C[C@H](N)[C@H](O)[C@H](C)O1` [DOXORUBICIN] had an IC50 of 0.7 µM.
The same measure, in the same setting: as for `O=C1NC(=O)/C(=C/c2c[nH]c3ccccc23)S1`, the figure is 87.7 µM; as for `O=C1NC(=O)/C(=C/c2c(-c3ccccc3)[nH]c3ccc(Cl)cc23)S1`, 4.5 µM; as for `CC1=NNC(=O)/C1=C/c1c(-c2ccccc2)[nH]c2ccc(Cl)cc12`, 1 µM.
As to `CC1=NNC(=O)/C1=C/c1c[nH]c2ccccc12`, the IC50 was determined as 3.4 µM.
As to `O=C1NC(=S)NC(=O)C1=Cc1c[nH]c2ccccc12`, the half-inhibitory concentration (IC50) was 52.3 µM.
Same read-out and setting: the figure for `O=C1NC(=O)C(=Cc2c[nH]c3ccccc23)C(=O)N1` is 77.4 µM.
Same read-out and setting: the figure for `Cc1ccc2[nH]c(-c3ccccc3)c(/C=C3\SC(=O)NC3=O)c2c1` is above 100 µM; for `Cc1ccc2[nH]c(-c3ccccc3)c(C=C3C(=O)NC(=S)NC3=O)c2c1` it is above 100 µM; for `O=C1NC(=O)C(=Cc2c(-c3ccccc3)[nH]c3ccc(Cl)cc23)C(=O)N1` it is 27 µM.
Compound `CC1=NNC(=O)/C1=C/c1c(-c2ccccc2)[nH]c2ccc(C)cc12` registered an IC50 of 7.7 µM.

Test system in another test: not listed separately
The test can be described thus: Antioxidant activity assessed as equivalents of ascorbic acid at 10 to 500 ug after 90 mins. In kind it is functional. An outline of the steps:
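Phosphomolybdenum method: 10, 50 and 500 μg samples mixed with 1.9 mL reagent (0.6 M sulfuric acid, 28 mM sodium phosphate, 4 mM ammonium molybdate), held 90 min at 95 °C, cooled, A695 read against blank. Values are μg ascorbic acid equivalents per mg, taken from an ascorbic acid standard curve.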
`Cc1ccc2[nH]c(-c3ccccc3)c(C=C3C(=O)NC(=O)NC3=O)c2c1`: the result was Active.
The same measure, in the same setting: as for `O=C1NC(=S)NC(=O)C1=Cc1c(-c2ccccc2)[nH]c2ccc(Cl)cc12`, the entry is “Active”; as for `O=C1NC(=O)/C(=C/c2c[nH]c3ccccc23)S1`, “Active”.
Turning to `O=C1NC(=O)/C(=C/c2c(-c3ccccc3)[nH]c3ccc(Cl)cc23)S1`, the outcome was Active.
Take `CC1=NNC(=O)/C1=C/c1c(-c2ccccc2)[nH]c2ccc(Cl)cc12`: the result was Active.
For `CC1=NNC(=O)/C1=C/c1c[nH]c2ccccc12`, the result was Active.
As to `O=C1NC(=S)NC(=O)C1=Cc1c[nH]c2ccccc12`, the outcome was Active.
As for `O=C1NC(=O)C(=Cc2c[nH]c3ccccc23)C(=O)N1`, the outcome was Active.
For `Cc1ccc2[nH]c(-c3ccccc3)c(/C=C3\SC(=O)NC3=O)c2c1`, the outcome was Active.
As to `Cc1ccc2[nH]c(-c3ccccc3)c(C=C3C(=O)NC(=S)NC3=O)c2c1`, the result was Active.
Turning to `O=C1NC(=O)C(=Cc2c(-c3ccccc3)[nH]c3ccc(Cl)cc23)C(=O)N1`, the outcome was Active.
As to `CC1=NNC(=O)/C1=C/c1c(-c2ccccc2)[nH]c2ccc(C)cc12`, the result was Active.
